The source made the active and inactive calls. The calls are words filed in the database; no cut-off is given here.
Assays:
HCT-116 [1] = assay: Growth inhibition of human HCT116 cells at 10 uM after 72 hrs by SRB assay; assay type: functional; details: for inhibition at 10 µM: HCT-116, 72 h
Method in brief: (§1)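 SRB growth assay on HCT-116 or HT-29 cells (RPMI-1640, 10% FBS, 37 °C, 5% CO2). Seeded at 6000 cells/well, attached overnight, exposed in triplicate at 10 μM for 72 h. Cells TCA-fixed, SRB-stained, A515 read. Percent inhibition = [1 − A515 treated/A515 control] × 100; mean of three determinations.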

HT-29 [2] = assay: Growth inhibition of human HT29 cells after 72 hrs by SRB assay; assay type: functional, cell-based; details: HT-29, 72 h
Method in brief: (§2)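 HCT-116 and HT-29 human colorectal lines (ATCC) grown in RPMI-1640 with 10% FBS, 2 mmol/L glutamine, penicillin/streptomycin, at 37 °C in 5% CO2. Seeded at 6000 cells/well, attached overnight, then treated in triplicate with graded concentrations for 72 h. Cells fixed in 10% TCA, stained with SRB, and A515 read. IC50 obtained by the Logit method; mean of three independent tests.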

HT-29 [3] = assay: Growth inhibition of human HT29 cells at 10 uM after 72 hrs by SRB assay; assay type: functional; details: for inhibition at 10 µM: HT-29, 72 h; method in brief: as §1
HCT-116 [4] = assay: Growth inhibition of human HCT116 cells after 72 hrs by SRB assay; assay type: functional, cell-based; details: HCT-116, 72 h; method in brief: as §2
[5] = Clearance in Sprague-Dawley rat at 2 mg/kg, iv; assay type: ADME, organism-based; set-up: dose 2 mg/kg, route intravenous; details: in vivo
Method in brief: (§3)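 Sprague–Dawley rats acclimatized one week, then given one iv dose of 2 mg/kg in PEG400:cremophor (100:15, v/v). Orbital-sinus blood drawn under light ether at 0, 5, 15, 30 min and 1, 2, 4, 6, 8 h; plasma stored at −70 °C.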

Mus musculus [6] = assay: Increase in body weight in KM mouse at 100 mg/kg, ip; assay type: functional; details: route intraperitoneal
[7] = Mean resident time in Sprague-Dawley rat at 10 mg/kg, po; assay type: ADME, organism-based; set-up: dose 10 mg/kg, route oral; details: in vivo
Method in brief: (§4)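 Sprague–Dawley rats given one oral gavage dose of 10 mg/kg suspended in 0.5% CMC-Na. Orbital-sinus blood drawn at 0, 5, 15, 30 min and 1, 2, 4, 6, 8 h; plasma frozen at −70 °C, extracted with EtOAc, and quantified by LC–MS/MS. Cmax and Tpeak read directly from the data; t1/2 = 0.693/k; mean ± SD.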

Mus musculus [8] = assay: Tumor weight in KM mouse at 100 mg/kg, ip; assay type: functional; details: route intraperitoneal
Sarcoma-180 = assay: Antitumor activity in sarcoma180 cells implanted in KM mouse at 200 mg/kg, ip after 7 days; assay type: functional; details: route intraperitoneal
Method in brief: (§5)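 Sarcoma 180 cells implanted in the axilla of female KM mice (6–8 weeks) on Day 0, randomized on Day 1 (control 20/group, treated 10/group). Treated mice got 200 mg/kg ip once daily for 7 days, suspended in 0.5% CMC. Mice killed 24 h after the last dose; body and tumor weights taken. Inhibition = (control − treated mean tumor weight)/control mean tumor weight × 100%.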

Mus musculus [9] = assay: Tumor weight in KM mouse at 200 mg/kg, ip after 7 days; assay type: functional; details: route intraperitoneal; method in brief: as §5
Rattus norvegicus = assay: Volume of distribution in Sprague-Dawley rat at 2 mg/kg, iv; assay type: ADME, organism-based; set-up: dose 2 mg/kg, route intravenous; details: in vivo; method in brief: as §3
[10] = Cmax in Sprague-Dawley rat at 10 mg/kg, po after 15 mins; assay type: ADME, organism-based; set-up: dose 10 mg/kg, route oral; details: in vivo; method in brief: as §4
[11] = Elimination half life in Sprague-Dawley rat at 10 mg/kg, po; assay type: ADME, organism-based; set-up: dose 10 mg/kg, route oral; details: in vivo; method in brief: as §4
[12] = Oral bioavailability in Sprague-Dawley rat at 10 mg/kg; assay type: ADME, organism-based; details: in vivo
Method in brief: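 Rats received 10 mg/kg oral (0.5% CMC-Na) or 2 mg/kg iv (PEG400:cremophor 100:15). Serial plasma samples, 0–8 h, quantified by LC–MS/MS after EtOAc extraction. F = (AUCoral × Dose_iv)/(AUC_iv × Dose_oral) × 100%.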

[13] = Mean resident time in Sprague-Dawley rat at 2 mg/kg, iv; assay type: ADME, organism-based; set-up: dose 2 mg/kg, route intravenous; details: in vivo; method in brief: as §3
[14] = Elimination half life in Sprague-Dawley rat at 2 mg/kg, iv; assay type: ADME, organism-based; set-up: dose 2 mg/kg, route intravenous; details: in vivo; method in brief: as §3
Mus musculus [15] = assay: Increase in body weight in KM mouse at 200 mg/kg, ip after 7 days; assay type: functional; details: route intraperitoneal; method in brief: as §5

Compound	inhibition at 10 µM (HCT-116 [1])	inhibition at 10 µM (HT-29 [3])	further results
Clc1ccc(Nc2nc(Nc3ccccc3)nc(N3CCOCC3)n2)cc1	51.7%	87.1%	IC50 (HT-29 [2]): 37 µM
c1ccc(Nc2nc(NCCN3CCOCC3)nc(Nc3ccccc3)n2)cc1	30.1%	23.4%	
COc1ccc(Nc2nc(N3CCOCC3)nc(N3CCOCC3)n2)cc1	6.9%	74.2%	
FC(F)(F)Oc1ccc(Nc2nc(Nc3ccccc3)nc(N3CCOCC3)n2)cc1	63.4%	87.3%	
COc1ccc(Nc2nc(Nc3ccc(SC)cc3)nc(N3CCOCC3)n2)cc1OC	79.2%	81.4%	
COc1ccc(Nc2nc(NCc3ccccc3)nc(N3CCOCC3)n2)cc1	20.1%	88.4%	
C1CN(c2nc(N3CCOCC3)nc(N3CCOCC3)n2)CCO1			Activity (HCT-116 [1]): inactive; Activity (HT-29 [3]): inactive
COc1ccc(Nc2nc(Nc3ccc(S(N)(=O)=O)cc3)nc(N3CCOCC3)n2)cc1	69%	83.2%	
Cc1ccc(CNc2nc(Nc3ccccc3)nc(N3CCOCC3)n2)cc1	15.7%	75.3%	
c1ccc(Nc2nc(N3CCOCC3)nc(N3CCOCC3)n2)cc1	44.9%	80.5%	
COc1cccc(Nc2nc(Nc3ccccc3)nc(N3CCOCC3)n2)c1	82.6%	87.4%	IC50 (HT-29 [2]): 39 µM
NS(=O)(=O)c1ccc(Nc2nc(Nc3ccccc3)nc(N3CCOCC3)n2)cc1	96.2%	80.4%	IC50 (HCT-116 [4]): 2 µM
Fc1ccc(Nc2nc(Nc3ccccc3)nc(N3CCOCC3)n2)cc1	60.1%	90%	
c1ccc(CNc2nc(NCc3ccccc3)nc(N3CCOCC3)n2)cc1		50%	Activity (HCT-116 [1]): inactive
c1ccc(CNc2nc(N3CCOCC3)nc(N3CCOCC3)n2)cc1		5.2%	Activity (HCT-116 [1]): inactive
NS(=O)(=O)c1ccc(Nc2nc(N3CCOCC3)nc(N3CCOCC3)n2)cc1			Activity (HCT-116 [1]): inactive; Activity (HT-29 [3]): inactive
c1ccc(Nc2nc(Nc3ccccc3)nc(N3CCOCC3)n2)cc1	81.3%	85%	IC50 (HT-29 [2]): 31 µM; IC50 (HCT-116 [4]): 4.7 µM
c1ccc(CNc2nc(Nc3ccccc3)nc(N3CCOCC3)n2)cc1	48.7%	90.5%	
NC(=O)c1ccc(Nc2nc(Nc3ccccc3)nc(N3CCOCC3)n2)cc1	85.8%	87.8%	IC50 (HT-29 [2]): 8.1 µM; IC50 (HCT-116 [4]): 9.6 µM

Compound	inhibition at 10 µM (HCT-116 [1])	inhibition at 10 µM (HT-29 [3])	further results
Fc1ccc(Nc2nc(NCc3ccccc3)nc(N3CCOCC3)n2)cc1	10.1%	87.1%	
COc1ccc(Nc2nc(NCCN3CCOCC3)nc(Nc3ccccc3)n2)cc1		74.6%	Activity (HCT-116 [1]): inactive
COc1ccc(Nc2nc(Nc3ccc(F)cc3)nc(N3CCOCC3)n2)cc1		82.3%	Activity (HCT-116 [1]): inactive
Fc1ccc(Nc2nc(N3CCOCC3)nc(N3CCOCC3)n2)cc1		80.2%	Activity (HCT-116 [1]): inactive
COc1ccc(Nc2nc(Nc3ccccc3)nc(N3CCOCC3)n2)cc1	81.4%	100%	clearance [5]: 22.7 mL/min/kg; Activity (Mus musculus [6]): 29.3 g; IC50 (HT-29 [2]): 30 µM; IC50 (HCT-116 [4]): 0.76 µM; MRT [7]: 1.88 h; Activity (Mus musculus [8]): 1.65 g; Activity (Sarcoma-180): 40.7%; Activity (Mus musculus [9]): 0.89 g; Vdss (Rattus norvegicus): 2.11 L/kg; Cmax [10]: 1290 ng/mL; half-life [11]: 1.16 h; bioavailability [12]: 30.9%; MRT [13]: 1.06 h; half-life [14]: 1.09 h; Activity (Mus musculus [15]): 27.3 g
COc1ccc(Nc2nc(Nc3ccccc3)nc(N3CCN(CCO)CC3)n2)cc1	19%	77.3%	
Brc1ccc(Nc2nc(Nc3ccccc3)nc(N3CCOCC3)n2)cc1	77.7%	89.7%	IC50 (HT-29 [2]): 25 µM
COc1ccc(Nc2nc(NCCO)nc(Nc3ccccc3)n2)cc1		13.7%	Activity (HCT-116 [1]): inactive
OCCNc1nc(Nc2ccccc2)nc(Nc2ccccc2)n1		33.9%	Activity (HCT-116 [1]): inactive
COc1ccc(Nc2nc(Nc3ccccc3)nc(N3CCOCC3)n2)cc1OC	84.7%	76.4%	IC50 (HCT-116 [4]): 0.92 µM
NS(=O)(=O)c1ccc(Nc2nc(NCc3ccccc3)nc(N3CCOCC3)n2)cc1		68.6%	Activity (HCT-116 [1]): inactive
OCCN1CCN(c2nc(Nc3ccccc3)nc(Nc3ccccc3)n2)CC1	22%	76.1%	
COc1ccc(Nc2nc(Nc3ccc(OC)cc3)nc(N3CCN(CCO)CC3)n2)cc1		49.3%	Activity (HCT-116 [1]): inactive
CSc1ccc(Nc2nc(Nc3ccc(C)cc3)nc(N3CCOCC3)n2)cc1	71.1%	54.1%	IC50 (HCT-116 [4]): 120 µM
COc1ccc(Nc2nc(Nc3ccc(OC)cc3)nc(N3CCOCC3)n2)cc1	53.3%	80.6%	IC50 (HT-29 [2]): 100 µM
CCOc1ccc(Nc2nc(Nc3ccccc3)nc(N3CCOCC3)n2)cc1	64.1%	87.5%	
COc1ccccc1Nc1nc(Nc2ccccc2)nc(N2CCOCC2)n1	78.3%	89.3%	
Fc1ccc(Nc2nc(Nc3ccc(OC(F)(F)F)cc3)nc(N3CCOCC3)n2)cc1	62%	85.5%	

Source: ChEMBL document CHEMBL1146333, “Synthesis and antitumor evaluation of a novel series of triaminotriazine derivatives” (Bioorg Med Chem, 2007)
